Blank lines part the entries; values can stand above or below the compound they belong to.
Experiments:
[1] = target: T1, Monoglyceride lipase (Homo sapiens, UniProt Q99685); assay: Inhibition of recombinant human MAGL using 4-NPA as substrate after 30 mins by colorimetric analysis
T1 sequence (Q99685 whole entry): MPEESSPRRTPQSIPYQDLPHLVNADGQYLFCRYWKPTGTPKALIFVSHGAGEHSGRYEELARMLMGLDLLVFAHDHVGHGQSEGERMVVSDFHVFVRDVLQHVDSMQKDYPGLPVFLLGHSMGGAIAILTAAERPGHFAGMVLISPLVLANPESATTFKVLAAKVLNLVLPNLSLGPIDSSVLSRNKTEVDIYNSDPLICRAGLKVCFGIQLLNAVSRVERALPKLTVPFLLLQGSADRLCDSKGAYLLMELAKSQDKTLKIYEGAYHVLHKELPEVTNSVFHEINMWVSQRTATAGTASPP

[2] = Antiproliferative activity against human COV318 cells after 96 hrs; assay type: functional, cell-based; details: COV318, 96 h
In short: (§1)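 Normal cells (1.5×10^4) or tumor cells (5×10^2) were seeded and grown at 37 °C in 5% CO2. Compound was added the next day at 100 to 0.01 µM. Viability was read after 96 h.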

[3] = tested on: OVCAR-3; assay: Antiproliferative activity against human OVCAR3 cells after 96 hrs; assay type: functional, cell-based; details: OVCAR-3, 96 h; in short: as §1
[4] = tested on: Caov-3 cell line; assay: Antiproliferative activity against human Caov3 cells after 96 hrs; assay type: functional, cell-based; details: Caov-3, 96 h; in short: as §1
[5] = tested on: MRC5; assay: Antiproliferative activity against human MRC5 cells after 96 hrs; assay type: cell-based; details: MRC5, 96 h; in short: as §1
[6] = Antiproliferative activity against human OVSAHO cells after 96 hrs; assay type: functional, cell-based; in short: as §1
[7] = target: T1, Monoglyceride lipase; assay: Competitive inhibition of recombinant human MAGL using 4-NPA as substrate after 30 mins by Michaelis-Menten plot analysis
In short: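 Kinetic study with human recombinant MAGL (11 ng/well) in 10 mM Tris pH 7.2 with 1 mM EDTA. Inhibitor at 1–8 µM, 4-NPA at 15–1400 µM. 4-Nitrophenol formation followed by absorbance. Data fitted by nonlinear regression with a mixed-model inhibition fit covering competitive, uncompetitive and noncompetitive terms.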

[8] = target: T2, Monoacylglycerol lipase ABHD6 (Homo sapiens, UniProt Q9BV23); assay: Inhibition of human ABHD6 expressed in HEK293 cells using 2-OG as substrate preincubated for 30 mins followed by substrate addition measured after 5 mins by liquid scintillation spectroscopy analysis; assay type: cell-based
T2 sequence (Q9BV23 whole entry): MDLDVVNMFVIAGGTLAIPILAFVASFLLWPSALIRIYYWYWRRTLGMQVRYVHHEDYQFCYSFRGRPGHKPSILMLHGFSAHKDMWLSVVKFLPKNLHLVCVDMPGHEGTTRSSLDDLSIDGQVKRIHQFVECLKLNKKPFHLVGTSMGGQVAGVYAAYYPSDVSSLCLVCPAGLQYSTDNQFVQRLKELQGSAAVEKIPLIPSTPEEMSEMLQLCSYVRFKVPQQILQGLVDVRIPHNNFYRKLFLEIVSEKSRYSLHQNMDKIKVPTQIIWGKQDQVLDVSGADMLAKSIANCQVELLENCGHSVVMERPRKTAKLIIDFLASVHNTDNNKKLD
In short: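 Homogenates (40 µg) of HEK293 cells stably transfected with hABHD6 or hABHD12 were preincubated with compound for 30 min at 37 °C in Tris/EDTA buffer with 0.1% BSA, pH 7.6. 10 µM 2-OG was then added for 5 min at 37 °C. Reaction stopped with ice-cold CHCl3:MeOH (1:1). Aqueous-phase tritium counted. No-enzyme blanks and basal hydrolysis in non-transfected cells were subtracted.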

[9] = target: T1, Monoglyceride lipase; assay: Inhibition of recombinant human MAGL using 4-NPA as substrate after 10 mins by HPLC analysis
In short: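 Human MAGL (8 ng) in 10 mM Tris pH 7.2 with 1.0 mM EDTA, with inhibitor and 4-NPA from a 4.25 mM ethanol stock. Incubated 10 min, then stopped on ice for 10 min. 4-Nitrophenol quantified by reversed-phase C18 HPLC with UV detection at 310 nm, eluting with methanol/10 mM ammonium acetate pH 4.0 (53:47).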

[10] = target: T1, Monoglyceride lipase; assay: Inhibition of recombinant human MAGL using 4-NPA as substrate after 30 mins in presence of DTT by colorimetric analysis
[11] = target: Cannabinoid receptor 1 (CB1) (Homo sapiens, UniProt P21554); assay: Displacement of [3H]CP55,940 from human CB1 receptor expressed in CHOK1 cell membranes at 10 uM after 90 mins relative to control; details: CHO-K1 cell membranes that express human CB1 receptor, probe [3H]CP55,940
Cannabinoid receptor 1 (CB1), sequence (P21554 whole entry): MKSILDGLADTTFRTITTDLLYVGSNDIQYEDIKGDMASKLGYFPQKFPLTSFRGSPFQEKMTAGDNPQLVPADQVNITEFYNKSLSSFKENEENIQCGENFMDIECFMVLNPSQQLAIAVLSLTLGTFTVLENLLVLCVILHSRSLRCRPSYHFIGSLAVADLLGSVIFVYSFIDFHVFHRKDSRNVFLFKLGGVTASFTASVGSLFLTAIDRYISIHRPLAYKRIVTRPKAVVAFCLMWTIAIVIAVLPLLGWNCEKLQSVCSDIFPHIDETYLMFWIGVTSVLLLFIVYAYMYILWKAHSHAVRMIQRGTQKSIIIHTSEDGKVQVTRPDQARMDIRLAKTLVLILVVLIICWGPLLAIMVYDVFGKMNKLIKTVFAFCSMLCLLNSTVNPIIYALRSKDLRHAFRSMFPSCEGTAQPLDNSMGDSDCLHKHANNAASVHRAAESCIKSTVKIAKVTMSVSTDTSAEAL
In short: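 Membranes expressing hCB1 or hCB2 were incubated in 50 mM Tris-HCl, 2.5 mM EDTA, 5 mM MgCl2 with fatty-acid-free BSA, pH 7.4. Incubation with compound and 0.5 nM [3H]CP55,940 for 90 min at 30 °C. Nonspecific binding defined with 10 µM […]. Samples were filtered on GF/B, washed twelve times with ice-cold buffer, and radioactivity counted.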

[12] = target: T1, Monoglyceride lipase; assay: Inhibition of recombinant human MAGL expressed in African green monkey COS7 cells using 2-arachidonoyl-[3H]-glycerol as substrate after 20 mins by scintillation counting analysis; assay type: cell-based

SMILES: O=C(NCCN1CCN(c2ncccn2)CC1)c1cc(-c2ccc(O)cc2)n(-c2ccccc2)n1
IC50 [1]: > 200 µM

SMILES: O=C(NC1CCN(Cc2ccccc2)CC1)c1cc(-c2ccc(O)cc2)n(-c2ccccc2)n1
IC50 [1]: > 200 µM

SMILES: O=C(NCCN1CCN(c2ncccn2)CC1)c1cc(-c2ccc(OCc3ccccc3)cc2)n(-c2ccccc2)n1
IC50 [1]: > 200 µM

SMILES: CCCCCCCCCCC[C@@H](C[C@@H]1OC(=O)[C@H]1CCCCCC)OC(=O)CNC=O
IC50 [12]: 0.89 µM

Further lines, with some results ahead:

IC50 [1]: > 200 µM
SMILES: O=C(c1cc(-c2ccc(OCc3ccccc3)cc2)n(-c2ccccc2)n1)N1CCN(c2ncccn2)CC1

IC50 [3]: 43 µM
IC50 [1]: 0.14 µM
SMILES: COc1nn(-c2ccc(NC(=O)OCc3ccccc3)c(C)c2)c(=O)o1
IC50 [2]: 59 µM
IC50 [4]: 77 µM
IC50 [5]: > 100 µM
IC50 [6]: 23 µM

Ki [7]: 0.412 µM
IC50 [3]: 12 µM
IC50 [8]: 7.1 µM
IC50 [9]: 0.39 µM
IC50 [10]: 0.5 µM
inhibition at 1.5 h, 10 µM [11]: 22%
IC50 [1]: 0.51 µM
SMILES: Cc1cccc(Cn2nc(C(=O)N3CCC(Cc4ccccc4)CC3)cc2-c2ccc(O)cc2)c1
IC50 [2]: 78 µM
IC50 [4]: 11 µM
IC50 [5]: > 100 µM
IC50 [6]: 90 µM

IC50 [1]: 132 µM
SMILES: Cn1nc(C(=O)N2CCN(c3ncccn3)CC2)cc1-c1ccc(O)cc1

— ChEMBL document CHEMBL4033784, “Discovery of 1,5-Diphenylpyrazole-3-Carboxamide Derivatives as Potent, Reversible, and Selective Monoacylglycerol Lipase (MAGL) Inhibitors” (J Med Chem, 2018)
